# Screening data as filed in PubChem BioAssay.
# Compounds with a hit are over-represented: about 4.7% of the library has one in this group of screens.
# aSyn UTR inh: 5' untranslated region of α-synuclein, MLPCN primary screen; 0.82% of 300,000 active; AID 1813; alpha-synuclein 5'UTR reporter, inhibitor activity; inhibition, % (tested at 7.5 µM); in the data active = inhibition above about 60%;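 also: H4 neuroglioblastoma cells stably carrying SNCA 5'UTR luciferase fusion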
# IMP-1 inh: inhibitors of Pseudomonas aeruginosa IMP-1 metallo-beta-lactamase; purified IMP-1, nitrocefin hydrolysis, epi-absorbance fluorescence; inhibition, % at 5.6 µM; 0.45% of 290,000 active;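 active = inhibition above the mean plus 3 SD of all compounds in the same screening run, cut at about 4.5% in these data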
#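 assay system = purified recombinant IMP-1 metallo-beta-lactamase enzyme | schedule = 15 min preincubation plus 25 min reaction at 25 °C | signal = Epi-absorbance fluorescence, 480 nm excitation, 530 nm emission | read-out basis = percent inhibition from optical density relative to buffer-blank wells | controls = IMP-1 with DMSO as 0%, enzyme-free DMSO as 100%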
# Jurkat NFkB inh: inhibitors of the PMA/ionomycin-induced NF-kB reporter in Jurkat cells; PMA/ionomycin-induced NF-kB luciferase reporter, luminescence; inhibition, % at 4 µM; 0.53% of 330,000 active; AID 435003; in the data active = inhibition above about 50%
# 697 NFkB inh: inhibitors of the PMA/ionomycin-induced NF-kB reporter in 697 B cells | inhibition, % at 4 µM | 697 B-cell NF-kB luciferase reporter, 16 h | 0.33% of 330,000 active | AID 435022; in the data active = inhibition above about 35%
# Mdm2 MdmX PPI: disrupts the human Mdm2-MdmX interaction | SaOS-2 split-luciferase Mdm2/MdmX complementation, luminescence | inhibition, % at 8 µM | 3% of 330,000 active;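 active = inhibition of at least 50% at 8 µM in the primary screen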
# Target sequence (O15151 whole entry, looked up): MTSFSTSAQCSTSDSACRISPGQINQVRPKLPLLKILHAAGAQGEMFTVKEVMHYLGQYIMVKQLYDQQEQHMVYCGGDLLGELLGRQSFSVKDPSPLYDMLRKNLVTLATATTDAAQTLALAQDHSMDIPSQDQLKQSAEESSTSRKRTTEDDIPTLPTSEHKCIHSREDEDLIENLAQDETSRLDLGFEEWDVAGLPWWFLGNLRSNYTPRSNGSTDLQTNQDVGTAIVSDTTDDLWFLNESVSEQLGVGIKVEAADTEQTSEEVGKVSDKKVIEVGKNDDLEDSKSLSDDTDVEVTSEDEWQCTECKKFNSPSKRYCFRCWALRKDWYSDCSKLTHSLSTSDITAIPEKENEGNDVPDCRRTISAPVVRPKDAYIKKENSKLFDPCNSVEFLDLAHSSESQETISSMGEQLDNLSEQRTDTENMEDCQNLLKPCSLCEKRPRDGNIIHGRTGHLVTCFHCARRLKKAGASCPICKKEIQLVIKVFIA
# Target sequence (Q00987 whole entry, looked up): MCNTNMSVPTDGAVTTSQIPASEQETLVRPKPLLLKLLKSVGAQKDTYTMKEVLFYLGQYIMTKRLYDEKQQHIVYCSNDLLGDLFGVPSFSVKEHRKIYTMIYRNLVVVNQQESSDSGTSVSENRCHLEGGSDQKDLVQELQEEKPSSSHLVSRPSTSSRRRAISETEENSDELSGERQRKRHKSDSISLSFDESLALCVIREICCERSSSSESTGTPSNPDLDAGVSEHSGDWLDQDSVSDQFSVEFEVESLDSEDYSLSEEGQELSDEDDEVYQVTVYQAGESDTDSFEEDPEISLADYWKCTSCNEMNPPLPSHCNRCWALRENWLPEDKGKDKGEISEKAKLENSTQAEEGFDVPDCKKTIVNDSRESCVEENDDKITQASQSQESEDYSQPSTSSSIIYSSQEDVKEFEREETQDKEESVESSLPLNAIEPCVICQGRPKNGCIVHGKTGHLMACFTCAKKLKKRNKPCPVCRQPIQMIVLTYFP
# VIM-2 inhibitor: inhibitors of Pseudomonas aeruginosa VIM-2 metallo-beta-lactamase. AID 1527. inhibition, % at 5.6 µM. purified VIM-2, nitrocefin hydrolysis, epi-absorbance fluorescence. 0.89% of 290,000 active;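 active = inhibition above the mean of all tested compounds plus 3 SD, cutoff set per screening run, cut at about 7.5% in these data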;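 also: red hydrolysis product quenches plate fluorescence so inhibitors raise well fluorescence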
# Mdm2-MdmX conf: confirmation of human Mdm2/MdmX interaction inhibitors; inhibition, % at 8 µM; shares compounds with Mdm2 MdmX PPI; 55% of 10,000 active; Mdm2-MdmX binding, luminescent assay; in the data active = inhibition above about 40%
# FLuc counter: counter-screen for Mdm2/MdmX inhibitors: full-length luciferase; 77% of 6,200 active; SaOS-2 full-length luciferase counterscreen, luminescence; shares compounds with Mdm2 MdmX PPI; AID 504607; inhibition, % at 8 µM;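 active = mean inhibition at 8 µM reaching about 37%, which flags the compound as non-specific, limit read from the data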;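 also: p53-null SaOS-2 cells with luciferase driven by a doxycycline-inducible promoter; compound on cells about two nights before reading with doxycycline added after day one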
# A number is an active result; i = inactive; nt = no result given.
SMILES,aSyn UTR inh,IMP-1 inh,Jurkat NFkB inh,697 NFkB inh,Mdm2 MdmX PPI,VIM-2 inhibitor,Mdm2-MdmX conf,FLuc counter
CCN(CC)CCN1C(=O)/C(=C\c2ccc(Cl)c([N+](=O)[O-])c2)SC1=Nc1ccc(OC)cc1,74,i,i,i,100,8.0,98,i
COc1ccc(CNC[C@@H](CCCCN(C)Cc2ccc(OC)cc2)N2C[C@H](c3ccccc3)N(CCc3ccc(Cl)c(Cl)c3)C(=O)C2=O)cc1,92,i,i,i,99,i,100,53
COc1ccc(NC(=O)CSc2nc3ccccc3nc2N2CCCCC2)cc1,i,i,i,i,i,i,nt,nt
COc1ccc(OC)c(CN2CCN(C(=O)CNC(=O)c3ccc(C(C)(C)C)cc3)CC2)c1,nt,nt,i,i,i,nt,nt,nt
O=C(CC12CC3CC(CC(C3)C1)C2)NC(=S)NCc1ccco1,i,i,i,i,64,i,i,nt
c1ccc(-c2cnnc(-c3ccccn3)n2)cc1,i,nt,i,i,i,nt,nt,nt
CC(C)OC(=O)c1cc2c(=O)[nH]c(C(Cl)(Cl)Cl)nc2o1,i,i,i,i,i,i,nt,nt
O=c1cc(N2CCN(c3ccccc3)CC2)[nH]c(=O)n1C1CCCCC1,i,i,i,i,67,i,66,56
Cc1ccc(-n2nnnc2SCC(=O)Nc2ccc3c(c2)OCCO3)cc1C,i,i,i,i,i,i,nt,nt
Cc1ccnc(NC(=O)c2cccc(S(=O)(=O)N3CCCc4ccccc43)c2)c1,i,nt,i,i,i,nt,nt,nt
Cc1cccc(C(=O)OCC(=O)NC(=O)c2ccccc2)c1O,i,nt,i,i,i,nt,nt,nt
CS(=O)(=O)N1CCN(c2ccc(NC(=O)c3ccc(-c4ccc(Cl)cc4)o3)cc2)CC1,i,i,i,i,i,i,i,nt
CC1CCCC(NC(=S)Nc2ccc(SC(F)F)cc2)C1C (configuration not stated),i,i,i,i,90.2,i,i,nt
COc1ccc(-n2cc(CNCc3cccnc3)c(-c3cccc(F)c3)n2)cc1,i,i,i,i,i,i,nt,nt
COc1cc(S(=O)(=O)NCc2ccc(F)cc2)ccc1-n1cnnn1,i,i,i,i,i,i,nt,nt
Cc1ccc(-c2[nH]c3ccccc3c2C(C[N+](=O)[O-])c2ccco2)cc1 (configuration not stated),i,i,i,i,63,i,i,nt
CCN(CC)CCNC(=O)c1cc(-c2cccnc2)nc2ccc(S(=O)(=O)N3CCC(C)CC3)cc12,i,i,i,i,99.5,i,75.6,53.3
CCCNC(=O)c1nnsc1S(=O)(=O)c1ccc(Cl)cc1,nt,i,i,i,96,i,100,51
Cc1ccc(O)c(NC(=O)c2cc3nc4c(c(C(F)(F)F)n3n2)CCc2ccccc2-4)c1,i,i,i,i,80,i,i,80
COc1ccccc1/C=C/C(=O)c1ccc(NC(C)=O)cc1,i,i,i,i,63,i,52,59
N#Cc1ccccc1/C=N/Nc1nc(-c2ccccc2)c2cc(Br)ccc2n1,i,i,i,i,55,i,i,nt
COc1ccc(Cl)cc1NC(=O)CN(C)C(=O)c1sc2ccccc2c1Cl,nt,nt,i,i,54,nt,i,nt
C[C@]12c3[nH]c4ccc(Cl)cc4c3CCN1C(=O)[C@@H](CC(=O)NCC13CC4CC(CC(C4)C1)C3)C[C@@H]2C(=O)N1CCCCC1,nt,nt,nt,i,73.7,nt,i,nt
CCCc1nc2oc3c(NCCN(C)C)ncnc3c2c2c1CCCC2,i,i,i,i,56,i,60,38
COc1ccc(-n2nnnc2SCC(=O)Nc2cc(OC)c([N+](=O)[O-])cc2C)cc1,i,i,i,i,52,i,i,nt
SMILES,aSyn UTR inh,IMP-1 inh,Jurkat NFkB inh,697 NFkB inh,Mdm2 MdmX PPI,VIM-2 inhibitor,Mdm2-MdmX conf,FLuc counter
Cc1ccc(-n2cccc2C(=O)NS(=O)(=O)c2ccc(C)cc2)cc1,i,i,i,i,i,i,nt,nt
CCN1CCN(Cc2ccc(NC(=O)c3cc(NC(=O)c4cnnc5ccccc45)cc(OC)c3)cc2C(F)(F)F)CC1,i,nt,i,i,52,nt,i,nt
CC(NCC(O)COCCC12CC3CC(CC(C3)C1)C2)c1ccccc1 (configuration not stated),i,i,i,i,100.4,i,98.8,36.9
COc1cc(C(=O)O/N=C(\N)c2cccc([N+](=O)[O-])c2)cc(OC)c1OC,i,i,i,i,74,i,i,103
CCN1CCN(C(CNS(=O)(=O)c2ccc(F)cc2)c2cccnc2)CC1 (configuration not stated),i,i,i,i,i,i,nt,nt
CC(=O)C1=NN(c2ccccc2)C(c2ccc3c(c2)OCO3)N1c1ccccc1 (configuration not stated),i,i,i,i,i,i,nt,nt
COc1ccc(Nc2oc(COc3cccc(C)c3)nc2C#N)cc1,i,i,i,i,62.8,i,48.5,90.5
O=C(CNC(=O)c1cccc(S(=O)(=O)N2CCc3ccccc32)c1)Nc1ccc(F)c(F)c1F,nt,nt,i,i,81,nt,84,62
O=C1N(c2ccccc2C(F)(F)F)O[C@]1(c1ccccc1)C1CCCC1,nt,nt,i,i,79,nt,53,50
COc1cc(CNC(C)(C)CO)cc(Br)c1OCc1ccc(Cl)cc1,i,i,i,i,i,i,nt,nt
Cc1cccc(N=C(N2CCOCC2)P(=O)(N2CCOCC2)N2CCOCC2)c1,i,i,i,i,i,i,nt,nt
CN1CC(=O)Nc2ccc([N+](=O)[O-])cc2C1=O,i,i,i,i,i,i,nt,nt
CCCOc1ccc(C(=O)NNC(=S)NC(=O)c2cccs2)cc1,i,i,i,i,60,i,i,nt
CC(=O)Oc1ccc(C23CC4CC(CC(C4)C2)C3)cc1C(=O)O,i,i,i,i,i,i,nt,nt
Cc1ccc(C)c(C(=O)O/N=C(\N)c2ccc(Br)cc2)c1,i,i,i,i,57.0,i,54.1,103.5
N/C(=N\OC(=O)c1ccc2ccccc2c1)c1ccc(Br)cc1,i,i,i,i,62.5,i,47.0,95.6
Cc1cccc(NC(=S)N/N=C/c2ccc([N+](=O)[O-])s2)c1,i,i,i,i,67,i,i,nt
CCCN1CCN(S(=O)(=O)c2ccc(-n3cnnn3)cc2)CC1,i,i,i,i,i,i,nt,nt
CC[C@@]1(c2ccccc2OC)ON(c2ccccc2C(F)(F)F)C1=O,nt,nt,i,i,89,nt,80,51
COc1ccc(-c2noc(CCCC(=O)N3CCOCC3)n2)cc1,i,i,i,i,i,i,nt,nt
Cn1c(-c2ncc(F)cc2F)cc2onc(-c3c(F)cccc3Cl)c2c1=O,nt,nt,i,i,i,nt,nt,nt
CCOC(=O)c1cc(CC)sc1NC(=O)COc1ccc2c(C)cc(=O)oc2c1,i,i,i,i,82,i,43,46
Cc1nn(-c2ccc([N+](=O)[O-])cc2)c2c1C(c1cccc(Br)c1)N1C(=N2)C(=O)Nc2ccccc21 (configuration not stated),i,i,i,i,60,i,i,nt
